Measurements from ChEMBL document CHEMBL1142938 (J Med Chem, 2007).

How the values were obtained:
Adenosine receptor A1 = target: T1, Adenosine receptor A1 (Homo sapiens, UniProt P30542); assay: Displacement of [3H]CCPA from human recombinant adenosine A1 receptor expressed in CHO cells; format: cell-based
T1 sequence (P30542 whole entry): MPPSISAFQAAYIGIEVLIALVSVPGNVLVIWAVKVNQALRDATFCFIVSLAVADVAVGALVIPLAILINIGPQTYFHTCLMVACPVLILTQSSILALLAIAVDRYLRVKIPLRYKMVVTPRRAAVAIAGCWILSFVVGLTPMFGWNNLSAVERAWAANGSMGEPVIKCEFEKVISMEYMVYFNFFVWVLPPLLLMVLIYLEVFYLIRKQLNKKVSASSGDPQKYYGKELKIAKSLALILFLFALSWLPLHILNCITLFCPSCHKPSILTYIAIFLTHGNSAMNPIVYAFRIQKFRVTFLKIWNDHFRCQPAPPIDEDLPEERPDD

Adenosine receptor A2a = Adenosine receptor A2a (Homo sapiens, UniProt P29274); assay: Displacement of [3H]NECA from human recombinant adenosine A2A receptor expressed in CHO cells; format: cell-based
Adenosine receptor A2a, sequence (P29274 whole entry): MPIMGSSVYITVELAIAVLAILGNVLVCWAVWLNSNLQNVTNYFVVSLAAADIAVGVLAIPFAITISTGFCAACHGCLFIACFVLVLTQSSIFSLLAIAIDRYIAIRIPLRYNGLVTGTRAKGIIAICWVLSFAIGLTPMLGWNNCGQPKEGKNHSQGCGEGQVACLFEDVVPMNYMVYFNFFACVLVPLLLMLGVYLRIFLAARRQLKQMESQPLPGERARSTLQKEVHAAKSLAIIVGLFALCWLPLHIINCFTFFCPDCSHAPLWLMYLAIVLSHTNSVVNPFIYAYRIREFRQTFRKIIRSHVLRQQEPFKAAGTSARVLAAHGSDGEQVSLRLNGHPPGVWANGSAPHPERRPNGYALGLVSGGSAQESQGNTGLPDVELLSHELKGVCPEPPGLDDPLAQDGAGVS
How it was run: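 Competition binding with [3H]NECA at 30 nM on stably transfected CHO cells. Nonspecific binding defined with 1 mM theophylline. Dissociation constants (Ki) obtained by nonlinear curve fitting.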

Adenosine receptor A3 = target: T2, Adenosine receptor A3 (Homo sapiens, UniProt P0DMS8); assay: Displacement of [3H]NECA from human recombinant adenosine A3 receptor expressed in CHO cells; format: cell-based
T2 sequence (P0DMS8 whole entry): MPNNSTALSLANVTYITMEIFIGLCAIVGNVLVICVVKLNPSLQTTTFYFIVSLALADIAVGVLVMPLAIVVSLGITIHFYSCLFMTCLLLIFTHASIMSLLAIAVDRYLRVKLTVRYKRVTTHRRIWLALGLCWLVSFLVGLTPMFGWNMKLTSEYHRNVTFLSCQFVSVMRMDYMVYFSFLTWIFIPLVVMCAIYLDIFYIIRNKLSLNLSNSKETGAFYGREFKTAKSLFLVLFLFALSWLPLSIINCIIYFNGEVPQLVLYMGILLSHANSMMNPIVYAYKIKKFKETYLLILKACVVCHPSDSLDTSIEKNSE
How it was run: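 [3H]NECA used at 10 nM as radioligand in competition experiments, stably transfected CHO cells. Nonspecific binding defined with 1 mM theophylline. Ki from nonlinear curve fitting.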

[1] = target: Adenosine receptors; A1 & A3 (Homo sapiens) (UniProt P30542+P0DMS8); assay: Selectivity for human adenosine A3 receptor over human adenosine A1 receptor; format: protein assay
[2] = target: Adenosine receptors; A2a & A3 (Homo sapiens) (UniProt P0DMS8+P29274); assay: Selectivity for human adenosine A3 receptor over human adenosine A2A receptor; format: protein assay
[3] = target: T3, Adenosine receptor A3 (Homo sapiens) (UniProt P0DMS8); assay: Activity at human adenosine A3 receptor assessed as inhibition of forskolin-stimulated cAMP production in CHO cells; format: functional, cell-based; parameters: concentration or dose not given beside the values
T3 sequence (whole entry): T2 sequence (P0DMS8 whole entry)

Row | Compound | Ki (Adenosine receptor A1) | Ki (Adenosine receptor A2a) | Ki (Adenosine receptor A3) | Ratio Ki [1] | Ratio Ki [2] | Activity [3]
1 | CNC(=O)[C@H]1O[C@@H](n2cnc3c(NOC)nc(C#Cc4ccc(C(C)=O)cc4)nc32)[C@H](O)[C@@H]1O | 53800 nM | 10400 nM | 2.5 nM | 21500 | 4200 | 41%
2 | CONc1nc(C#Cc2ccncc2)nc2c1ncn2[C@@H]1O[C@H](CO)[C@@H](O)[C@H]1O | 1190 nM | 6310 nM | 6 nM | 198 | 1100 | –
3 | CCCCCc1ccc(C#Cc2nc(NOC)c3ncn([C@@H]4O[C@H](CO)[C@@H](O)[C@H]4O)c3n2)cc1 | 730 nM | 6520 nM | 39 nM | 19 | 167 | –
4 | CONc1nc(C#C[Si](C)(C)C)nc2c1ncn2[C@@H]1O[C@H](CO)[C@@H](O)[C@H]1O | 22 nM | 5740 nM | 13 nM | 1.7 | 441 | –
5 | CONc1nc(C#Cc2ccc(OC)cc2)nc2c1ncn2[C@@H]1O[C@H](CO)[C@@H](O)[C@H]1O | 1870 nM | 1780 nM | 4.3 nM | 435 | 414 | –
6 | CNC(=O)[C@H]1O[C@@H](n2cnc3c(NOC)nc(C#Cc4ccccn4)nc32)[C@H](O)[C@@H]1O | 3990 nM | 18000 nM | 1.1 nM | 3600 | 16400 | 34%
7 | CCNC(=O)[C@H]1O[C@@H](n2cnc3c(N)nc(C#Cc4ccccc4)nc32)[C@H](O)[C@@H]1O | – | – | – | 90 | 100 | –
8 | CONc1nc(C#Cc2cccc(C(F)(F)F)c2)nc2c1ncn2[C@@H]1O[C@H](CO)[C@@H](O)[C@H]1O | 2450 nM | 8270 nM | 23 nM | 106 | 360 | –
9 | CNC(=O)[C@H]1O[C@@H](n2cnc3c(NOC)nc(C#Cc4ccc(C)cc4)nc32)[C@H](O)[C@@H]1O | – | 14700 nM | 3.3 nM | 3600 | 4500 | –
10 | CCNC(=O)[C@H]1O[C@@H](n2cnc3c(NOC)nc(I)nc32)[C@H](O)[C@@H]1O | 53 nM | 5290 nM | 2.8 nM | 19 | 1900 | –
11 | CONc1nc(C#Cc2ccc(C(C)=O)cc2)nc2c1ncn2[C@@H]1O[C@H](CO)[C@@H](O)[C@H]1O | 1280 nM | 2680 nM | 3 nM | 427 | 893 | 81%
12 | CCNC(=O)[C@H]1O[C@@H](n2cnc3c(NOC)nc(C#Cc4ccc(C)cc4)nc32)[C@H](O)[C@@H]1O | 1420 nM | 4600 nM | 6.8 nM | 209 | 676 | –
13 | C#Cc1nc(NOC)c2ncn([C@@H]3O[C@H](CO)[C@@H](O)[C@H]3O)c2n1 | 25 nM | 3140 nM | 23 nM | 1 | 136 | –
14 | CCNC(=O)[C@H]1O[C@@H](n2cnc3c(NOC)nc(C#Cc4ccc(F)cc4)nc32)[C@H](O)[C@@H]1O | 1880 nM | 6290 nM | 3.2 nM | 587 | 2000 | –
15 | CONc1nc(C#Cc2ccc(C(N)=O)cc2)nc2c1ncn2[C@@H]1O[C@H](CO)[C@@H](O)[C@H]1O | 901 nM | 3130 nM | 5.2 nM | 173 | 602 | –
16 | CNC(=O)[C@H]1O[C@@H](n2cnc3c(NOC)nc(I)nc32)[C@H](O)[C@@H]1O | 153 nM | 12100 nM | 1.7 nM | 90 | 7100 | –
17 | CONc1nc(C#Cc2ccccn2)nc2c1ncn2[C@@H]1O[C@H](CO)[C@@H](O)[C@H]1O | 437 nM | 2960 nM | 2.3 nM | 190 | 1300 | 94%

Row | Compound | Ki (Adenosine receptor A1) | Ki (Adenosine receptor A2a) | Ki (Adenosine receptor A3) | Ratio Ki [1] | Ratio Ki [2] | Activity [3]
18 | CONc1nc(C#Cc2ccc(F)cc2)nc2c1ncn2[C@@H]1O[C@H](CO)[C@@H](O)[C@H]1O | 2790 nM | 3960 nM | 4.4 nM | 634 | 900 | –
19 | CONc1nc(C#CCC(C)O)nc2c1ncn2[C@@H]1O[C@H](CO)[C@@H](O)[C@H]1O (some centres not stated) | 95 nM | 758 nM | 5.4 nM | 18 | 140 | –
20 | CCCCC#Cc1nc(NOC)c2ncn([C@@H]3O[C@H](CO)[C@@H](O)[C@H]3O)c2n1 | 97 nM | 267 nM | 2.8 nM | 35 | 95 | –
21 | CCNC(=O)[C@H]1O[C@@H](n2cnc3c(NOC)nc(C#Cc4ccccn4)nc32)[C@H](O)[C@@H]1O | 175 nM | 6460 nM | 1.6 nM | 109 | 4000 | –
22 | CCCCCc1ccc(C#Cc2nc(NOC)c3ncn([C@@H]4O[C@H](C(=O)NCC)[C@@H](O)[C@H]4O)c3n2)cc1 | 4090 nM | 27100 nM | 68 nM | 60 | 399 | –
23 | CONc1nc(C#CCCCC#N)nc2c1ncn2[C@@H]1O[C@H](CO)[C@@H](O)[C@H]1O | 282 nM | 1820 nM | 4.1 nM | 69 | 444 | –
24 | CONc1nc(I)nc2c1ncn2[C@@H]1O[C@H](CO)[C@@H](O)[C@H]1O | 58 nM | 12400 nM | 7.4 nM | 8 | 1700 | –
25 | Nc1nc(C#Cc2ccccc2)nc2c1ncn2[C@@H]1O[C@H](CO)[C@@H](O)[C@H]1O | – | – | – | 24 | 23 | –
26 | CNC(=O)[C@H]1O[C@@H](n2cnc3c(NOC)nc(C#Cc4ccc(F)cc4)nc32)[C@H](O)[C@@H]1O | 3000 nM | 18700 nM | 1.9 nM | 1600 | 9800 | –
27 | CCCCCc1ccc(C#Cc2nc(NOC)c3ncn([C@@H]4O[C@H](C(=O)NC)[C@@H](O)[C@H]4O)c3n2)cc1 | 48100 nM | 31700 nM | 55 nM | 874 | 576 | –
28 | CONc1nc(C#Cc2ccccc2)nc2c1ncn2[C@@H]1O[C@@H](CO)[C@@H](O)[C@H]1O | 1210 nM | 4290 nM | 3.8 nM | 318 | 1100 | 81%
29 | CONc1nc(C#Cc2ccc(CC#N)cc2)nc2c1ncn2[C@@H]1O[C@H](CO)[C@@H](O)[C@H]1O | 766 nM | 3080 nM | 3.7 nM | 207 | 832 | –
30 | CCNC(=O)[C@H]1O[C@@H](n2cnc3c(NOC)nc(C#Cc4ccccc4)nc32)[C@H](O)[C@@H]1O | 1880 nM | – | 3.5 nM | – | – | 35%
31 | CONc1nc(C#Cc2cccnc2)nc2c1ncn2[C@@H]1O[C@H](CO)[C@@H](O)[C@H]1O | 255 nM | 12500 nM | 7.9 nM | 32 | 1600 | –
32 | CCNC(=O)[C@H]1O[C@@H](n2cnc3c(NOC)nc(C#Cc4ccc(C(C)=O)cc4)nc32)[C@H](O)[C@@H]1O | 1230 nM | 4210 nM | 4 nM | 307 | 1100 | –
33 | CNC(=O)[C@H]1O[C@@H](n2cnc3c(NOC)nc(C#Cc4ccccc4)nc32)[C@H](O)[C@@H]1O | 9140 nM | 16300 nM | 1.9 nM | 4800 | 8600 | 38%
34 | CONc1nc(C#Cc2ccc(C)cc2)nc2c1ncn2[C@@H]1O[C@H](CO)[C@@H](O)[C@H]1O | 1380 nM | 35100 nM | 5.9 nM | 234 | 6000 | –
